The species entered for data set [1] is Danio rerio. The experiment in a line: Inhibition of alpha-MSH-induced pigmentation in zebrafish assessed as decrease in size of black spots pre-treated with 0.2 mM compound at 9 hrs post fertilization followed by compound exposure for 37 hrs by microscopic analysis. The data set is classed as functional, organism-based.
Data set [2] in a line: Photostability of compound after 18 hrs under UV irradition condition. The data set is classed as physicochemical. Put shortly:
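Compound at 0.1 mM in 1X PBS, pH 7.4, was exposed to UV at ambient conditions for 18 h. UV spectra were compared before and after exposure; the HQ absorption band is at 289 nm.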

The species entered for data set [3] is Danio rerio. In words: Depigmentation effect on zebrafish assessed as eye color change from black to gray incubated for 63 hrs post fertilization by microscopic analysis. The data set is classed as functional, organism-based. Put shortly: (§1)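 Synchronized zebrafish embryos were kept in embryo medium containing compound at 50, 100 or 200 μM, added from DMSO to a final 0.1%. Mock control was 0.1% DMSO; positive control was HQ at 100 μM. Larval pigment spots were selected manually from dorsal-view microscope images, excluding eyes and yolk. Image analysis gave binary threshold, histogram and black-spot size; eye colour was scored visually. Data are means ± SEM versus mock.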

The species named for data set [4] is Danio rerio. The experiment in a line: Inhibition of pigmentation in zebrafish assessed as increase in histogram of black spots pre-treated with 0.2 mM compound at 9 hrs post fertilization followed by mock treatment for 37 hrs by microscopic analysis. It counts as functional, organism-based.
The species entered for data set [5] is Danio rerio. In words: Inhibition of pigmentation in zebrafish assessed as decrease in size of black spots pre-treated with 0.2 mM compound at 9 hrs post fertilization followed by mock treatment for 37 hrs by microscopic analysis. It counts as functional, organism-based.
The species entered for data set [6] is Danio rerio. In words: Inhibition of pigmentation in zebrafish assessed as increase in histogram of black spots pre-treated with 0.2 mM compound at 9 hrs post fertilization followed by compound exposure for 37 hrs by microscopic analysis. The data set is classed as functional, organism-based.
A short description of data set [7]: 1-Octanol-water partition coefficient, log P of the compound by UV spectrophotometry-based shake flask method. It counts as physicochemical.
The nature of data set [8]: Cytotoxicity against human HF16 cells assessed as decrease in cell viability at 200 uM after 24 hrs by MTT assay. The data set is classed as cell-based. A digest of the protocol: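 HF-16 human fetal foreskin fibroblasts exposed to compound at 200 μM, with 0.1% DMSO as vehicle control, for 24 hr. Viability was read by MTT assay. Data are means ± SEM, compared against the vehicle control.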
A general note: Tetrazolium dyes change colour on reduction, which living cells bring about.

For data set [9], the species on record is Danio rerio. In words: Inhibition of alpha-MSH-induced pigmentation in zebrafish assessed as increase in binary threshold pre-treated with 0.2 mM compound at 9 hrs post fertilization followed by compound exposure for 37 hrs by microscopic analysis. It counts as functional, organism-based.
The species entered for data set [10] is Danio rerio. The experiment in a line: Inhibition pigmentation in zebrafish assessed as increase in binary threshold pre-treated with 0.2 mM compound at 9 hrs post fertilization followed by mock treatment for 37 hrs by microscopic analysis. The data set is classed as functional, organism-based.
The species named for data set [11] is Danio rerio. In words: Depigmentation effect on zebrafish assessed as increase in histogram of black spots incubated for 63 hrs post fertilization by microscopic analysis. The data set is classed as functional, organism-based. Put shortly: as §1
Data set [12] can be described thus: Drug degradation assessed as hydrolysis at pH 3 to 9 by HPLC analysis. It counts as physicochemical. Particulars: buffer.
Data set [13] is filed under the species Danio rerio. In words: Inhibition of alpha-MSH-induced pigmentation in zebrafish assessed as increase in histogram of black spots pre-treated with 0.2 mM compound at 9 hrs post fertilization followed by compound exposure for 37 hrs by microscopic analysis. It counts as functional, organism-based.
Data set [14] is filed under the species Danio rerio. The experiment in a line: Depigmentation effect on zebrafish assessed as increase in binary threshold incubated for 63 hrs post fertilization by microscopic analysis. The data set is classed as functional, organism-based. Put shortly: as §1
Data set [15] in a line: Drug degradation of compound assessed as Cu2+-mediated oxidation. It counts as physicochemical. Put shortly: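 Compound at 0.1 mM in 1X PBS, pH 7.4, was treated with 20 μM Cu2+. UV absorption spectra were recorded over a time course.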
For data set [16], the species on record is Danio rerio. In words: Inhibition pigmentation in zebrafish assessed as increase in binary threshold pre-treated with 0.2 mM compound at 9 hrs post fertilization followed by compound exposure for 37 hrs by microscopic analysis. The data set is classed as functional, organism-based.
The species entered for data set [17] is Danio rerio. The experiment in a line: Inhibition of pigmentation in zebrafish assessed as decrease in size of black spots pre-treated with 0.2 mM compound at 9 hrs post fertilization followed by compound exposure for 37 hrs by microscopic analysis. It counts as functional, organism-based.
For data set [18], the species on record is Danio rerio. In words: Depigmentation effect on zebrafish assessed as decrease in size of black spots incubated for 63 hrs post fertilization by microscopic analysis. The data set is classed as functional, organism-based. Put shortly: as §1
A short description of data set [19]: Drug degradation assessed as hydrolysis in 1M NaOH […] by HPLC analysis. Particulars: buffer. It counts as physicochemical.

Active and inactive are the calls of the source.

The term logP denotes a log measure of how a compound divides between an organic and an aqueous phase.

As to `COCCOCCOCCOCCOc1ccc(O)cc1`, the inhibition entry in the data set listed under Danio rerio [1], in the data set filed under Danio rerio [6], in the data set listed under Danio rerio [9], in the data set listed under Danio rerio [13], in the data set filed under Danio rerio [16] and in the data set filed under Danio rerio [17] was “Active” each time. Further, the Stability result in data set [2], in data set [12] and in data set [15] was “Stable” each time. For the same compound, the Activity entry in the data set filed under Danio rerio [3] was “Dose-dependent effect”; in data set [8] it was “Non-toxic”; in the data set filed under Danio rerio [11] it was “Dose-dependent effect”; in the data set listed under Danio rerio [14], “Dose-dependent effect”; in the data set listed under Danio rerio [18], “Dose-dependent effect”. The inhibition entry in the data set filed under Danio rerio [4], in the data set listed under Danio rerio [5] and in the data set filed under Danio rerio [10] was “inactive” each time. Further, the logP in [7] is -0.026.
`Oc1ccc(O)cc1` [HYDROQUINONE]: in [2], the Stability entry is reported as “Unstable”. This compound also showed a logP in [7] of 0.25. Besides, the Activity entry in data set [8] is “Toxic”. In addition, in [15] (TDE = time-dependent effect), the Drug degradation result was “tde”.
With `COCCOCCOCCOCC(=O)Oc1ccc(O)cc1`, the Stability entry in data set [2] was “Stable”; in [19], “Unstable”; in [15] it was “Stable”. In addition, the Activity result in the data set filed under Danio rerio [3] is “Dose-dependent effect”; in data set [8] it was “Toxic”; in the data set filed under Danio rerio [11] it was “Dose-dependent effect”; in the data set listed under Danio rerio [14] it was “Dose-dependent effect”; in the data set filed under Danio rerio [18], “Dose-dependent effect”. In [7], this compound returned a logP of -0.036.

The values above are taken from ChEMBL document CHEMBL3745683, “Regulatory effect of hydroquinone-tetraethylene glycol conjugates on zebrafish pigmentation” (Bioorg Med Chem Lett, 2016).
